Laboratory results as given in ChEMBL document CHEMBL3124900, “Discovery and early clinical evaluation of BMS-605339, a potent and orally efficacious tripeptidic acylsulfonamide NS3 protease inhibitor for the treatment of hepatitis C virus infection” (J Med Chem, 2014).

Tests used:
Hepatitis C virus = assay: Antiviral activity against Hepatitis C virus genotype 1b Con1 after 4 days by cell-based replicon assay; type: functional, organism-based, Hepacivirus hominis; details: isolate Con1, 96 h
[1] = Cytotoxicity against human HuH7 cells; type: cell-based; details: Huh-7 cells
Liver = assay: Drug uptake in intraduodenally dosed Sprague-Dawley rat liver measured per gm of tissue over 4 hrs by LC/MS/MS analysis; type: ADME, organism-based; details: in vivo, other
In short: (§1)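 Abbreviated rat screen: surgically prepared rats were dosed intraduodenally. Plasma was sampled over 4 h, and liver was collected at the 4 h end point. Plasma was precipitated with two volumes of ACN plus internal standard. Liver was weighed and homogenized in 2 volumes of 20% Hanks buffered salt solution/80% ACN. Both were quantified by LC/MS/MS.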

[2] = Inhibition of Hepatitis C virus genotype 1a H77 recombinant NS3/4A protease expressed in Escherichia coli BL21 (DE3) cell using Ac-Asp-Glu-Asp(EDANS)-Glu-Glu-Abu[C(O)-O]-Ala-Ser-Lys(DABCYL)-NH2 as substrate by FRET assay; design: species or system Hepatitis C virus (isolate H77)
[3] = (§2) AUC in intraduodenally dosed Sprague-Dawley rat plasma measured over 4 hrs by LC/MS/MS analysis; type: ADME, organism-based; design: time < 4 hr, route intraduodenal; details: Sprague-Dawley, plasma; in short: as §1
[4] = Plasma concentration in Sprague-Dawley rat at 20 mg/kg, po administered via gavage measured after 8 hrs by LC/MS/MS analysis; type: ADME, organism-based; design: dose 20 mg/kg, route oral
[5] = Drug uptake in Sprague-Dawley rat liver at 20 mg/kg, po administered via gavage measured after 8 hrs by LC/MS/MS analysis; type: ADME, organism-based; design: dose 20 mg/kg, route oral; details: read-out: Drug uptake
[6] = Half life in dog liver microsomes at 3 uM by LC/MS/MS analysis; type: ADME, Canis lupus familiaris
In short: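 Pooled liver microsomes were run in triplicate per species. Each incubation held 3 μM test compound in 0.1 M potassium phosphate pH 7.4 at 37 °C, with 0.9 mg/mL microsomal protein, 0.033 mM MgCl2 and an NADPH-regenerating system. Proteins were precipitated with two volumes of ACN containing internal standard, and supernatants were analysed by LC/MS/MS.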

[7] = Plasma concentration in Sprague-Dawley rat at 20 mg/kg, po administered via gavage measured after 4 hrs by LC/MS/MS analysis; type: ADME, organism-based; design: dose 20 mg/kg, route oral
[8] = AUC in Sprague-Dawley rat at 20 mg/kg, po administered via gavage by LC/MS/MS analysis; type: ADME, organism-based; design: dose 20 mg/kg, route oral; details: plasma
[9] = AUC in Beagle dog at 3 mg/kg by LC/MS/MS analysis; type: ADME, organism-based, Canis lupus familiaris; design: dose 3 mg/kg; details: plasma
[10] = Whole body plasma clearance in Beagle dog at 3 mg/kg, iv by LC/MS/MS analysis; type: ADME, organism-based, Canis lupus familiaris; design: dose 3 mg/kg, route intravenous
[11] = Whole body plasma clearance in Sprague-Dawley rat at 5 mg/kg, iv by LC/MS/MS analysis; type: ADME, organism-based; design: dose 5 mg/kg, route intravenous
[12] = Drug uptake in Sprague-Dawley rat liver at 20 mg/kg, po administered via gavage measured after 4 hrs by LC/MS/MS analysis; type: ADME, organism-based; design: dose 20 mg/kg, route oral; details: read-out: Drug uptake
[13] = AUC in Sprague-Dawley rat at 15 mg/kg, po administered via gavage by LC/MS/MS analysis; type: ADME, organism-based; design: dose 15 mg/kg, route oral; details: plasma
[14] = Apparent terminal half life in Beagle dog at 3 mg/kg, iv by LC/MS/MS analysis; type: ADME, organism-based, Canis lupus familiaris; design: dose 3 mg/kg, route intravenous; details: in vivo, read-out: betat1/2(app) (converted)
[15] = Apparent terminal half life in Sprague-Dawley rat at 5 mg/kg, iv by LC/MS/MS analysis; type: ADME, organism-based; design: dose 5 mg/kg, route intravenous; details: in vivo, read-out: betat1/2(app) (converted)
Plasma = assay: as §2; type: ADME, organism-based; design: time < 4 hr, route intraduodenal; details: in vivo, other, 4 h, BLD = below limit of detection; in short: as §1
[16] = Drug uptake in Sprague-Dawley rat liver at 15 mg/kg, po administered via gavage measured after 24 hrs by LC/MS/MS analysis; type: ADME, organism-based; design: dose 15 mg/kg, route oral; details: read-out: Drug uptake
In short: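 Rats were dosed orally at 15 mg/kg, and liver and plasma were collected 24 h post-dose. Plasma was treated with two volumes of ACN containing internal standard. Tissue was homogenized in 2 volumes of 20% HBSS/80% ACN. Analysis was by LC/MS/MS on a C18 column at 60 °C, using an ammonium formate/formic acid water–methanol gradient, SRM detection and a 5 nM LLQ.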

[17] = Drug uptake in iv dosed Sprague-Dawley rat liver measured after 24 hrs by LC/MS/MS analysis; type: ADME, organism-based; details: read-out: Drug uptake
[18] = Oral bioavailability in Sprague-Dawley rat at 15 mg/kg administered via gavage by LC/MS/MS analysis; type: ADME, organism-based; details: in vivo

Row | Structure (SMILES) | EC50 (Hepatitis C virus) [nM] | CC50 [1] [nM] | Drug uptake (Liver) [ng] | IC50 [2] [nM] | AUC at 4 h [3] [µM·h] | clearance [11] [mL/min/kg] | AUC [13] [µM·h] | half-life [15] [h] | bioavailability [18] [%] | further results
1 | C=C[C@@H]1C[C@]1(NC(=O)[C@@H]1C[C@@H](Oc2ncc(C)c3ccccc23)CN1C(=O)[C@@H](NC(=O)OC(C)(C)C)C(C)(C)C)C(=O)NS(=O)(=O)C1CC1 | 50 | 71000 | 97240 | 1 | 0.2 |  |  |  |  | 
2 | C=C[C@@H]1C[C@]1(NC(=O)[C@@H]1C[C@@H](Oc2cc(-c3ccccc3)nc3cc(OC)ccc23)CN1C(=O)[C@@H](NC(=O)OC(C)(C)C)C(C)(C)C)C(=O)NS(=O)(=O)C1CC1 | 4 |  | 7850 | 1 | 0.077 | 55 | 0.577 | 1 |  | concentration at 8 h [4]: 4 nM; concentration at 8 h [5]: 600 nM; half-life at 3 µM [6]: 2.83 h; concentration at 4 h [7]: 580 nM; AUC [8]: 0.73 µM·h; AUC [9]: 2 µM·h; clearance [10]: 16 mL/min/kg; concentration at 4 h [12]: 5800 nM; half-life [14]: 0.6 h
3 | C=C[C@@H]1C[C@]1(NC(=O)[C@@H]1C[C@@H](Oc2nccc3cc(OC)ccc23)CN1C(=O)[C@@H](NC(=O)OC(C)(C)C)C(C)(C)C)C(=O)O | 2000 | > 100000 |  | 247 |  |  |  |  |  | Drug uptake (Liver; BLD = below limit of detection): BLD; AUC (Plasma): BLD
4 | C=C[C@@H]1C[C@]1(NC(=O)[C@@H]1C[C@@H](Oc2cncc3cc(OC)ccc23)CN1C(=O)[C@@H](NC(=O)OC(C)(C)C)C(C)(C)C)C(=O)NS(=O)(=O)C1CC1 | 42 | > 100000 | 1205 | 2 | 0.38 |  |  |  |  | 
5 | C=C[C@@H]1C[C@]1(NC(=O)[C@@H]1C[C@@H](Oc2nccc3cc(F)ccc23)CN1C(=O)[C@@H](NC(=O)OC(C)(C)C)C(C)(C)C)C(=O)NS(=O)(=O)C1CC1 | 117 | > 100000 | 69560 | 87 | 1.46 |  |  |  |  | 
6 | C=C[C@@H]1C[C@]1(NC(=O)[C@@H]1C[C@@H](Oc2ncc(OC)c3ccccc23)CN1C(=O)[C@@H](NC(=O)OC(C)(C)C)C(C)(C)C)C(=O)NS(=O)(=O)C1CC1 | 19 | 76000 | 232200 | 2 | 0.28 | 182 | 0.37 | 9.8 |  | concentration at 24 h [16]: 4200 nM; concentration at 24 h [17]: 8000 nM
7 | C=C[C@@H]1C[C@]1(NC(=O)[C@@H]1C[C@@H](Oc2nccc3c(OC)cccc23)CN1C(=O)[C@@H](NC(=O)OC(C)(C)C)C(C)(C)C)C(=O)NS(=O)(=O)C1CC1 | 25 | > 100000 | 51260 | 1 | 2.36 | 6 | 3.74 | 2.2 | 9 | 
8 | CC[C@@H]1C[C@]1(NC(=O)[C@@H]1C[C@@H](Oc2nccc3cc(OC)ccc23)CN1C(=O)[C@@H](NC(=O)OC(C)(C)C)C(C)(C)C)C(=O)NS(=O)(=O)C1CC1 | 22 | > 100000 |  | 6 |  | 17 | 0.58 | 4.2 | 4 | 
9 | C=C[C@@H]1C[C@]1(NC(=O)[C@@H]1C[C@@H](Oc2ncc(OC)c3cc(OC)ccc23)CN1C(=O)[C@@H](NC(=O)OC(C)(C)C)C(C)(C)C)C(=O)NS(=O)(=O)C1CC1 | 2 | 45000 |  | 1 |  | 27 | 0.194 | 3.1 | 2 | 
10 | C=C[C@@H]1C[C@]1(NC(=O)[C@@H]1C[C@@H](Oc2ncnc3cc(OC)ccc23)CN1C(=O)[C@@H](NC(=O)OC(C)(C)C)C(C)(C)C)C(=O)NS(=O)(=O)C1CC1 | 18 | > 100000 | 2319 | 2 | 0.11 |  |  |  |  | 
11 | C=C[C@@H]1C[C@]1(NC(=O)[C@@H]1C[C@@H](Oc2nccc3c(C)cccc23)CN1C(=O)[C@@H](NC(=O)OC(C)(C)C)C(C)(C)C)C(=O)NS(=O)(=O)C1CC1 | 40 | 89000 | 160300 | 5 | 6.36 |  |  |  |  | 
12 | C=C[C@@H]1C[C@]1(NC(=O)[C@@H]1C[C@@H](Oc2nccc3cc(OCC)ccc23)CN1C(=O)[C@@H](NC(=O)OC(C)(C)C)C(C)(C)C)C(=O)NS(=O)(=O)C1CC1 | 12 | 74000 | 14630 | 3 | 1.83 |  |  |  |  | 
13 | C=C[C@@H]1C[C@]1(NC(=O)[C@@H]1C[C@@H](Oc2nccc3c(Cl)cccc23)CN1C(=O)[C@@H](NC(=O)OC(C)(C)C)C(C)(C)C)C(=O)NS(=O)(=O)C1CC1 | 25 | 38000 | 36160 | 1 | 5.5 | 7 | 2.08 | 6.6 | 6 | 
14 | C=C[C@@H]1C[C@]1(NC(=O)[C@@H]1C[C@@H](Oc2nccc3cc(N4CCOCC4)ccc23)CN1C(=O)[C@@H](NC(=O)OC(C)(C)C)C(C)(C)C)C(=O)NS(=O)(=O)C1CC1 | 26 | > 100000 | 1018 | 3 | 0.46 |  |  |  |  | 
15 | C=C[C@@H]1C[C@]1(NC(=O)[C@@H]1C[C@@H](Oc2nccc3cc(OC)ccc23)CN1C(=O)[C@@H](NC(=O)OC(C)(C)C)C(C)C)C(=O)NS(=O)(=O)C1CC1 | 33 | > 100000 |  | 2 |  | 7.8 | 10.5 | 2.9 | 28 | 
16 | C=C[C@@H]1C[C@]1(NC(=O)[C@@H]1C[C@@H](Oc2nc(-c3ccccc3)cc3cc(OC)ccc23)CN1C(=O)[C@@H](NC(=O)OC(C)(C)C)C(C)(C)C)C(=O)NS(=O)(=O)C1CC1 | 4 | 13000 | 72910 | 1 | 1.11 |  |  |  |  | 
17 | C=C[C@@H]1C[C@]1(NC(=O)[C@@H]1C[C@@H](Oc2nccc3ccccc23)CN1C(=O)[C@@H](NC(=O)OC(C)(C)C)C(C)(C)C)C(=O)NS(=O)(=O)C1CC1 | 60 | > 100000 | 28094 | 7 | 0.75 | 19 | 2.67 | 2.2 |  | 
18 | C=C[C@@H]1C[C@]1(NC(=O)[C@@H]1C[C@@H](Oc2nccc3cc(OC)ccc23)CN1C(=O)[C@@H](NC(=O)O[C@H]1CCOC1)C(C)(C)C)C(=O)NS(=O)(=O)C1CC1 | 70 | > 100000 |  | 9 |  | 49 | 0.13 | 0.67 | 3 | 
